Source: ChEMBL document CHEMBL1159377, “Synthetic approach to exo-endo cross-conjugated cyclohexadienones and its application to the syntheses of dehydrobrachylaenolide, isodehydrochamaecynone, and trans-isodehydrochamaecynone” (J Nat Prod, 2003)

Tests used:
A549 [1] = assay: Inhibition of IL-1-beta-induced ICAM1 protein expression in human A549 cells treated for 1 hr before IL1-beta challenge for 6 hrs; type: functional, cell-based
Procedure, shortened: (§1)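 A549 cells at 3 × 10⁴/well pretreated with compound 1 h, then IL-1β at 0.25 ng/mL final for 6 h. Cells fixed in 1% paraformaldehyde and blocked with 1% BSA overnight. Mouse anti-human ICAM-1 and peroxidase anti-mouse IgG each 60 min at 37 °C. o-Phenylenediamine/H₂O₂ substrate (citrate pH 5.3), 20 min dark, A415. Expression normalised between IL-1β-treated and unstimulated wells. Triplicate.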

Coptotermes formosanus [2] = assay: Insecticidal activity against Coptotermes formosanus assessed as mortality at 1000 ppm after 1 day by filter paper contact method relative to control; type: functional
Coptotermes formosanus [3] = assay: Insecticidal activity against Coptotermes formosanus assessed as mortality at 100 ppm after 5 days by filter paper contact method relative to control; type: functional
Coptotermes formosanus [4] = assay: Insecticidal activity against Coptotermes formosanus assessed as mortality at 1000 ppm after 5 days by filter paper contact method relative to control; type: functional
Coptotermes formosanus [5] = assay: Insecticidal activity against Coptotermes formosanus assessed as mortality at 100 ppm after 2 days by filter paper contact method relative to control; type: functional
Coptotermes formosanus [6] = assay: Insecticidal activity against Coptotermes formosanus assessed as mortality at 1000 ppm after 2 days by filter paper contact method relative to control; type: functional
Coptotermes formosanus [7] = assay: Insecticidal activity against Coptotermes formosanus assessed as mortality at 100 ppm after 1 day by filter paper contact method relative to control; type: functional
Coptotermes formosanus [8] = assay: Insecticidal activity against Coptotermes formosanus assessed as mortality at 100 ppm after 7 days by filter paper contact method relative to control; type: functional
Coptotermes formosanus [9] = assay: Insecticidal activity against Coptotermes formosanus assessed as mortality at 1000 ppm after 7 days by filter paper contact method relative to control; type: functional
[10] = Cytotoxicity against human A549 cells after 24 hrs at 3.2 uM by MTT assay relative to control; type: cell-based; details: read-out: T/C
Procedure, shortened: (§2)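 A549 lung carcinoma cells grown in RPMI 1640 with 10% fetal calf serum, 50 µM 2-mercaptoethanol and penicillin-streptomycin-neomycin. Cells incubated with or without compound for 24 h, with MTT (500 µg/mL) present for the last 4 h. Formazan solubilised overnight in 5% SDS, absorbance read at 595 nm. Viability (%) = (sample − background)/(control − background) × 100. Triplicate cultures, mean ± SD.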

A549 [11] = assay: Inhibition of IL-1-beta-induced ICAM1 protein expression in human A549 cells at 32 uM treated for 1 hr before IL1-beta challenge for 6 hrs relative to control; type: functional; procedure, shortened: as §1
A549 [12] = assay: Inhibition of IL-1-beta-induced ICAM1 protein expression in human A549 cells at 320 uM treated for 1 hr before IL1-beta challenge for 6 hrs relative to control; type: functional; procedure, shortened: as §1
[13] = Cytotoxicity against human A549 cells after 24 hrs at 1 uM by MTT assay relative to control; type: cell-based; details: read-out: T/C; procedure, shortened: as §2
A549 [14] = assay: Cytotoxicity against human A549 cells after 24 hrs by MTT assay; type: cell-based; details: A549, 24 h
Procedure, shortened: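 A549 cells (RPMI 1640, 10% FCS, 50 µM 2-mercaptoethanol, antibiotics) incubated with test compound 24 h; MTT 500 µg/mL pulsed for final 4 h; formazan dissolved in 5% SDS overnight; absorbance 595 nm. Viability % = (sample − background)/(control − background) × 100. Triplicate cultures.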

A549 [15] = assay: Inhibition of IL-1-beta-induced ICAM1 protein expression in human A549 cells at 10 uM treated for 1 hr before IL1-beta challenge for 6 hrs relative to control; type: functional; procedure, shortened: as §1
A549 [16] = assay: Inhibition of IL-1-beta-induced ICAM1 protein expression in human A549 cells at 100 uM treated for 1 hr before IL1-beta challenge for 6 hrs relative to control; type: functional; procedure, shortened: as §1
[17] = Cytotoxicity against human A549 cells after 24 hrs at 10 uM by MTT assay relative to control; type: cell-based; details: read-out: T/C; procedure, shortened: as §2
[18] = Cytotoxicity against human A549 cells after 24 hrs at 320 uM by MTT assay relative to control; type: cell-based; details: read-out: T/C; procedure, shortened: as §2
A549 [19] = assay: Inhibition of IL-1-beta-induced ICAM1 protein expression in human A549 cells at 1000 uM treated for 1 hr before IL1-beta challenge for 6 hrs relative to control; type: functional; procedure, shortened: as §1
A549 [20] = assay: Inhibition of IL-1-beta-induced ICAM1 protein expression in human A549 cells at 1 uM treated for 1 hr before IL1-beta challenge for 6 hrs relative to control; type: functional; procedure, shortened: as §1
[21] = Cytotoxicity against human A549 cells after 24 hrs at 32 uM by MTT assay relative to control; type: cell-based; details: read-out: T/C; procedure, shortened: as §2
A549 [22] = assay: Inhibition of IL-1-beta-induced ICAM1 protein expression in human A549 cells at 3.2 uM treated for 1 hr before IL1-beta challenge for 6 hrs relative to control; type: functional; procedure, shortened: as §1
[23] = Cytotoxicity against human A549 cells after 24 hrs at 1000 uM by MTT assay relative to control; type: cell-based; details: read-out: T/C; procedure, shortened: as §2
[24] = Cytotoxicity against human A549 cells after 24 hrs at 100 uM by MTT assay relative to control; type: cell-based; details: read-out: T/C; procedure, shortened: as §2

C[C@@H]1C(=O)O[C@@H]2[C@H]1CC[C@@]1(C)CCC(=O)[C@@H](C)[C@H]21
IC50 (A549 [1]): > 1000 µM

C=C1C(=O)O[C@H]2[C@H]3[C@H](C)C(=O)C=C[C@]3(C)CC[C@@H]12 [TUBERIFERINE]
IC50 (A549 [1]): 7.4 µM

C=C1C(=O)O[C@H]2[C@H]3[C@H](C)C(=O)CC[C@]3(C)CC[C@@H]12
IC50 (A549 [1]): 17 µM

C#C[C@@H]1CC[C@@]2(C)CCC(=O)[C@@H](C)[C@@H]2C1
Activity (Coptotermes formosanus [2]): 0% | Activity (Coptotermes formosanus [3]): 0% | Activity (Coptotermes formosanus [4]): 100% | Activity (Coptotermes formosanus [5]): 0% | Activity (Coptotermes formosanus [6]): 93% | Activity (Coptotermes formosanus [7]): 0%

C#C[C@@H]1CC[C@@]2(C)C=CC(=O)C(=C)[C@@H]2C1
Activity (Coptotermes formosanus [2]): 33% | Activity (Coptotermes formosanus [3]): 17% | Activity (Coptotermes formosanus [4]): 100% | Activity (Coptotermes formosanus [5]): 3% | Activity (Coptotermes formosanus [6]): 93% | Activity (Coptotermes formosanus [7]): 0%

C#C[C@@H]1CC[C@@]2(C)C=CC(=O)[C@@H](C)[C@@H]2C1
Activity (Coptotermes formosanus [2]): 80% | Activity (Coptotermes formosanus [8]): 100% | Activity (Coptotermes formosanus [3]): 43% | Activity (Coptotermes formosanus [4]): 100% | Activity (Coptotermes formosanus [5]): 0% | Activity (Coptotermes formosanus [6]): 97% | Activity (Coptotermes formosanus [7]): 0% | Activity (Coptotermes formosanus [9]): 100%

C#C[C@@H]1CC[C@@]2(C)C=CC(=O)C(C)=C2C1 [DEHYDROCHAMAECYNONE]
Activity (Coptotermes formosanus [2]): 13% | Activity (Coptotermes formosanus [3]): 7% | Activity (Coptotermes formosanus [4]): 100% | Activity (Coptotermes formosanus [5]): 0% | Activity (Coptotermes formosanus [6]): 90% | Activity (Coptotermes formosanus [7]): 0%

C#C[C@@H]1CC[C@@]2(C)C=CC(=O)[C@@H](C)[C@H]2C1 [CHAMAECYNONE]
Activity (Coptotermes formosanus [2]): 27% | Activity (Coptotermes formosanus [8]): 87% | Activity (Coptotermes formosanus [3]): 27% | Activity (Coptotermes formosanus [4]): 100% | Activity (Coptotermes formosanus [5]): 0% | Activity (Coptotermes formosanus [6]): 97% | Activity (Coptotermes formosanus [7]): 0% | Activity (Coptotermes formosanus [9]): 100%

C=C1C(=O)C=C[C@]2(C)CC[C@H]3C(=C)C(=O)O[C@H]3[C@@H]12 [DEHYDROBRACHYLAENOLIDE]
viability at 24 h, 3.2 µM [10]: 90.8% | T/C (A549 [11]): 0.1% | T/C (A549 [12]): -1.4% | viability at 24 h, 1 µM [13]: 100% | IC50 (A549 [14]): 55 µM | Activity (A549 [1]): Dose-dependent effect | IC50 (A549 [1]): 3 µM | T/C (A549 [15]): 1.1% | T/C (A549 [16]): -0.3% | viability at 24 h, 10 µM [17]: 93.8% | viability at 24 h, 320 µM [18]: 28.6% | T/C (A549 [19]): -3.3% | T/C (A549 [20]): 75.5% | viability at 24 h, 32 µM [21]: 68.8% | T/C (A549 [22]): 44.4% | viability at 24 h, 1000 µM [23]: 11.8% | viability at 24 h, 100 µM [24]: 29.3%
